Structures are written as SMILES. Active and inactive are the calls of the source. The rule behind the calls is not given here.

Data set [1] relates to Hepatitis C virus. Briefly: Antiviral activity against Hepatitis C virus subtype 1b replicon in human HuH7 cells after 48 hrs by subgenomic replicon assay. Format: functional, organism-based, Hepacivirus hominis. Particulars: genotype 1b, Huh-7, 48 h. (In general: Replicon systems follow genome replication, usually without infectious particles.)
The nature of data set [2]: Cytotoxicity against human HuH7 cells. It counts as cell-based, Huh-7.
Data set [3] concerns Hepatitis C virus. Briefly: Antiviral activity against Hepatitis C virus subtype 1b replicon in by replicon assay in presence of adenosine deaminase inhibitor pentostatin. It counts as functional, organism-based. Particulars: Hepacivirus hominis; genotype 1b. Put shortly: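 Genotype 1b replicon in HUH7 cells, 48 h compound exposure, run with and without the adenosine/adenylate deaminase inhibitor pentostatin.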

Data set [4] can be described thus: Prodrug conversion of the compound using UV spectroscopic analysis in presence of adenosine deaminase. Format: ADME. In outline:
(§1)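 Nucleoside at 44 μM (1 ml, phosphate buffer pH 7.4) with 30 μL adenosine deaminase solution. UV spectra taken at 1 min intervals for 30 min. Conversion judged by the spectrum matching 2'-C-methylguanosine. Reaction followed up to 24 h.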

The subject of another data set is Huh-7. Briefly: Prodrug stability in human HuH7 cell lysates assessed as monophosphate formation at pH 7.6 after every 1 hr for 11 hrs by NMR assay. Format: ADME, cell-based, Lysate. The note with it: huh-7, pH 7.6, 11 h. Put shortly: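 HuH7 cell lysate (10^7 cells) in acetone-d6 and Trizma buffer pH 7.6 at 37 °C. 31P NMR taken every 1 h for 11 h. Monophosphate identified by a signal at the shift of an authentic monophosphate.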

A short description of data set [5]: Prodrug conversion of the compound after 24 hrs using UV spectroscopic analysis in presence of adenosine deaminase. It counts as ADME. Put shortly: as §1
Data set [6] in a line: Stability of the compound assessed as half life by NMR analysis in presence of carboxypeptidase Y. Format: ADME. Put shortly:
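Incubation with carboxypeptidase Y in acetone-d6 and Trizma buffer pH 7.6. 31P NMR spectra taken every 7 min over 14 h to follow loss of starting material and intermediate formation.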

In turn, `C[C@@]1(O)[C@H](O)[C@@H](CO)O[C@H]1n1cnc2c(NCc3ccccc3)nc(N)nc21` displayed an EC50 with Hepatitis C virus [1] of 30 µM.

For the compound `CCOc1nc(N)nc2c1ncn2[C@@H]1O[C@H](COP(=O)(N[C@@H](C)C(=O)OC2CCCCO2)Oc2cccc3ccccc23)[C@@H](O)[C@@]1(C)O` (stereo not given in full), the EC50 in the data set on Hepatitis C virus [1] was found to be 0.08 µM. The CC50 in data set [2] was found to be 47 µM. Also, the outcome in the data set with Hepatitis C virus [3] was inactive.

As to `C[C@@]1(O)[C@H](O)[C@@H](CO)O[C@H]1N1C=NC2C(=O)NC(N)=NC21` (stereo not given in full), in data set [4], the Drug metabolism result is recorded as “Active”.

In turn, `COCCCOc1nc(N)nc2c1ncn2[C@@H]1O[C@H](CO)[C@@H](O)[C@@]1(C)O` registered an EC50 in the data set with Hepatitis C virus [1] of 12 µM. This compound showed a CC50 in data set [2] above 100 µM.

In turn, `CCOc1nc(N)nc2c1ncn2[C@@H]1O[C@H](COP(=O)(N[C@@H](C)C(=O)O[C@@H](C)c2ccccc2)Oc2cccc3ccccc23)[C@@H](O)[C@@]1(C)O` (stereo not given in full) came in with an EC50 with Hepatitis C virus [1] of 0.085 µM. The compound also returned a CC50 in data set [2] of 12 µM. Moreover, the Drug metabolism entry in the data set with Huh-7 is given as “Active”. Besides, the result in the data set on Hepatitis C virus [3] was inactive.

In the data set with Hepatitis C virus [1], `CCOc1nc(N)nc2c1ncn2[C@@H]1O[C@H](COP(=O)(N[C@@H](C)C(=O)OCc2ccccc2)Oc2cccc3ccccc23)[C@@H](O)[C@@]1(C)O` (stereo not given in full) showed an EC50 of 0.04 µM. In data set [2], this compound returned a CC50 of 11 µM. Also, the outcome with Hepatitis C virus [3] was inactive.

As to `C[C@H](NP(=O)(OC[C@H]1O[C@@H](n2cnc3c(NCCc4ccccc4)nc(N)nc32)[C@](C)(O)[C@@H]1O)Oc1cccc2ccccc12)C(=O)OCC(C)(C)C` (stereo not given in full), in the data set on Hepatitis C virus [1], the EC50 was determined as 0.27 µM and the concentration for an effect of 90% (EC90) came out at 1.3 µM. In data set [2], this compound registered a CC50 of 42 µM. Also, the outcome in the data set on Hepatitis C virus [3] was inactive.

In the data set on Hepatitis C virus [1], `C[C@H](NP(=O)(OC[C@H]1O[C@@H](n2cnc3c(Cl)nc(N)nc32)[C@](C)(O)[C@@H]1O)Oc1cccc2ccccc12)C(=O)OCC(C)(C)C` (stereo not given in full) gave an EC50 of 0.012 µM and an EC90 of 0.028 µM. Further, it took 16 µM to reach half-maximal cytotoxicity in data set [2] (CC50). The result in the data set with Hepatitis C virus [3] was inactive.

`COc1nc(N)nc2c1ncn2[C@@H]1O[C@H](CO)[C@@H](O)[C@@]1(C)O` [BETA-2'-C-METHYL-6-O-METHYL GUANOSINE]: the response in the data set with Hepatitis C virus [1] was half-maximal at 4.6 µM (EC50). In data set [2], this compound had a CC50 above 100 µM.

In turn, `C[C@@]1(O)[C@H](O)[C@@H](CO)O[C@H]1n1cnc2c(NCCc3ccccc3)nc(N)nc21` yielded a 50% effective concentration (EC50) with Hepatitis C virus [1] of 24 µM. In data set [2], this compound had a CC50 above 100 µM.

Take `CNc1nc(N)nc2c1ncn2[C@@H]1O[C@H](CO)[C@@H](O)[C@@]1(C)O`: the EC50 in the data set on Hepatitis C virus [1] is 13 µM. Besides, in data set [2], the CC50 is above 100 µM. Further, in data set [5], the Drug metabolism result was “Not Active”.

In the data set with Hepatitis C virus [1], `CCOc1nc(N)nc2c1ncn2[C@@H]1O[C@H](COP(=O)(N[C@@H](C)C(=O)OC(C)C)Oc2cccc3ccccc23)[C@@H](O)[C@@]1(C)O` (stereo not given in full) yielded an EC50 of 0.14 µM. The same compound yielded a CC50 in data set [2] of 40 µM. Also, the outcome in the data set on Hepatitis C virus [3] was inactive. Moreover, the half-life in data set [6] was 4 h.

Take `CCOc1nc(N)nc2c1ncn2[C@@H]1O[C@H](COP(=O)(N[C@@H](C)C(=O)OCC(C)(C)C)Oc2cccc3ccccc23)[C@@H](O)[C@@]1(C)O` (stereo not given in full): in the data set on Hepatitis C virus [1], it took 0.008 µM to reach a half-maximal effect (EC50) and the EC90 turned out to be 0.032 µM. Moreover, in data set [2], the CC50 was 10 µM. In the data set with Hepatitis C virus [3], the result was inactive.

Take `CC(C)Oc1nc(N)nc2c1ncn2[C@@H]1O[C@H](CO)[C@@H](O)[C@@]1(C)O`: the EC50 in the data set with Hepatitis C virus [1] amounted to 9.3 µM. The same compound came in with a half-maximal cytotoxic concentration (CC50) in data set [2] above 100 µM.

For the compound `CSc1nc(N)nc2c1ncn2[C@@H]1O[C@H](CO)[C@@H](O)[C@@]1(C)O`, the half-maximal effective concentration (EC50) in the data set with Hepatitis C virus [1] was 11 µM. Also, the CC50 in data set [2] is above 100 µM. Further, in data set [5], the Drug metabolism result is on record as “Not Active”.

Consider `C[C@H](NP(=O)(OC[C@H]1O[C@@H](n2cnc3c(NCc4ccccc4)nc(N)nc32)[C@](C)(O)[C@@H]1O)Oc1cccc2ccccc12)C(=O)OCC(C)(C)C` (stereo not given in full), for which, in the data set on Hepatitis C virus [1], the EC50 amounted to 0.79 µM and the EC90 is 2.7 µM. For the same compound, the CC50 in data set [2] is 15 µM. Besides, in the data set on Hepatitis C virus [3], the outcome was inactive.

In the case of `CCOc1nc(N)nc2c1ncn2[C@@H]1O[C@H](COP(=O)(N[C@@H](C)C(=O)OCc2ccc(F)cc2F)Oc2cccc3ccccc23)[C@@H](O)[C@@]1(C)O` (stereo not given in full), in the data set with Hepatitis C virus [1], the EC50 was 0.034 µM. This compound also yielded a CC50 in data set [2] of 17 µM. Moreover, the result in the data set with Hepatitis C virus [3] was inactive.

In the data set on Hepatitis C virus [1], `CC(C)Oc1nc(N)nc2c1ncn2[C@@H]1O[C@H](COP(=O)(N[C@@H](C)C(=O)OCC(C)(C)C)Oc2cccc3ccccc23)[C@@H](O)[C@@]1(C)O` (stereo not given in full) registered an EC50 of 0.023 µM and an EC90 of 0.065 µM. The compound further had a CC50 in data set [2] of 11 µM. The result in the data set with Hepatitis C virus [3] was inactive.

In the data set on Hepatitis C virus [1], `CSc1nc(N)nc2c1ncn2[C@@H]1O[C@H](COP(=O)(N[C@@H](C)C(=O)OCC(C)(C)C)Oc2cccc3ccccc23)[C@@H](O)[C@@]1(C)O` (stereo not given in full) gave a concentration for a half-maximal effect (EC50) of 0.037 µM and an EC90 of 0.16 µM. Moreover, in data set [2], the CC50 turned out to be 41 µM. Moreover, in the data set on Hepatitis C virus [3], the outcome was inactive.

In the data set on Hepatitis C virus [1], `CNc1nc(N)nc2c1ncn2[C@@H]1O[C@H](COP(=O)(N[C@@H](C)C(=O)OCC(C)(C)C)Oc2cccc3ccccc23)[C@@H](O)[C@@]1(C)O` (stereo not given in full) had a concentration giving a half-maximal response (EC50) of 0.035 µM and a 90% effect concentration (EC90) of 0.103 µM. The same compound registered a CC50 in data set [2] of 38 µM. Besides, in the data set on Hepatitis C virus [3], the result was inactive.

In the data set with Hepatitis C virus [1], `C[C@@]1(O)[C@H](O)[C@@H](CO)O[C@H]1n1cnc2c(Cl)nc(N)nc21` returned an EC50 of 8.5 µM. In data set [2], this compound registered a CC50 above 100 µM.

With `CCOc1nc(N)nc2c1ncn2[C@@H]1O[C@H](COP(=O)(N[C@H](C(=O)OCC(C)(C)C)C(C)C)Oc2cccc3ccccc23)[C@@H](O)[C@@]1(C)O` (stereo not given in full), the EC50 in the data set with Hepatitis C virus [1] amounted to 0.17 µM. This compound had a CC50 in data set [2] of 24 µM. In the data set on Hepatitis C virus [3], the result was inactive.

Consider `COCCCOc1nc(N)nc2c1ncn2[C@@H]1O[C@H](COP(=O)(N[C@@H](C)C(=O)OCC(C)(C)C)Oc2cccc3ccccc23)[C@@H](O)[C@@]1(C)O` (stereo not given in full), for which, in the data set on Hepatitis C virus [1], the concentration for a half-maximal effect (EC50) is 0.043 µM and the 90% effect level (EC90) was put at 0.12 µM. This compound also gave a CC50 in data set [2] of 31 µM. In addition, the result in the data set on Hepatitis C virus [3] was inactive.

In turn, `COc1nc(N)nc2c1ncn2[C@@H]1O[C@H](COP(=O)(N[C@@H](C)C(=O)OCC(C)(C)C)Oc2cccc3ccccc23)[C@@H](O)[C@@]1(C)O` (stereo not given in full) [BMS-986094] yielded a 90% effect concentration (EC90) in the data set with Hepatitis C virus [1] of 0.038 µM. The outcome in the data set with Hepatitis C virus [3] was inactive.

For the compound `CCOc1nc(N)nc2c1ncn2[C@@H]1O[C@H](CO)[C@@H](O)[C@@]1(C)O`, the EC50 with Hepatitis C virus [1] is 8.8 µM. In data set [2], this compound displayed a CC50 above 100 µM. In addition, in data set [4], the Drug metabolism result was “Active”.

The EC50 is the concentration that produces a half-maximal response. For orientation: CC50 means the concentration giving 50% cytotoxicity. A lower CC50 goes with harm at low concentration. As a reminder, the EC90 is the point of the concentration-response curve where the effect stands at 90%. The half-life is the time in which the quantity being followed falls by half.
